Bioassay records (PubChem BioAssay)
Only some compounds are listed: those with a hit (about 2% of all), similar ones and a draw of the others.
ABHD4 inh: ABHD4 (mouse) inhibition, primary FP screen; Q8VD66; purified mABHD4, FP-Rh probe fluorescence polarization; inhibition, % at 8.92 µM; actives 0.54% (n = 370,000); AID 720543;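 active = inhibition exceeding the mean over every tested compound plus 3 SD, cut at about 30% in these data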;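 also: 0% = plate median of compound wells and 100% = S159A mutant with DMSO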
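Assay system: mABHD4 protein; medium: HEPES pH 7.0, NaCl, Pluronic buffer; dosing: 8.92 µM, single dose; schedule: 45 min + 60 min at 25 °C; signal: FP readout, ex 525 nm / em 598 nm; read-out: normalized percent inhibition of probe labeling; repeats: single replicate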
HTRA1 inh: blocks human HTRA1 serine peptidase; recombinant HTRA1, FP-rhodamine activity-based probe, fluorescence polarization; inhibition, % at 5.96 µM; actives 0.5% (n = 340,000); Q92743; in the data active = inhibition above about 36%;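 also: 0% = enzyme with DMSO and 100% = wells lacking enzyme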
TDP2 absorb: TDP2 (human) inhibition, absorbance primary screen; AID 720702; inhibition, % at 12.8 µM; O95551; actives 0.34% (n = 370,000); recombinant TDP2, T5PNP hydrolysis, p-nitrophenol absorbance 415 nm;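 active = inhibition above the mean of all tested compounds plus 3 SD, set per campaign, cut at about 25% in these data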;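 also: 0% = DMSO with enzyme and 100% = buffer with substrate but no TDP2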
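System – recombinant human TDP2 · Quantity – TDP2 enzyme at 120 nM final · Doses – single concentration, 12.8 µM nominal, with 1% DMSO · Incubation – 2 h at 37 °C · Measured by – epi absorbance of p-nitrophenol freed from T5PNP by hydrolysis · Read-out – % inhibition relative to enzyme-containing and enzyme-free wells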
TCR CD3 inh: blocks the human TCR-CD3 interaction; TAMRA-labeled TCR probe fluorescence, biochemical; inhibition, % at 9.4 µM; actives 0.37% (n = 360,000); in the data active = inhibition above about 19%;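 also: recombinant mutant TCR 2C K166C tagged with TAMRA read by polarization; 0% = receptor in buffer alone and 100% = receptor with positive control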
PAD4 inh: inhibitors of human PAD4. actives 0.41% (n = 330,000). Q9UM07. inhibition, % at 6.36 µM. recombinant PAD4, RCA probe fluorescence polarization. AID 485272;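 active = percent inhibition above a cutoff equal to the mean of all tested compounds plus 3 SD, cut at about 15% in these data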;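 also: 0% = PAD4 with RCA probe and DMSO and 100% = probe without PAD4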
Target sequence (Q9UM07 whole entry, looked up): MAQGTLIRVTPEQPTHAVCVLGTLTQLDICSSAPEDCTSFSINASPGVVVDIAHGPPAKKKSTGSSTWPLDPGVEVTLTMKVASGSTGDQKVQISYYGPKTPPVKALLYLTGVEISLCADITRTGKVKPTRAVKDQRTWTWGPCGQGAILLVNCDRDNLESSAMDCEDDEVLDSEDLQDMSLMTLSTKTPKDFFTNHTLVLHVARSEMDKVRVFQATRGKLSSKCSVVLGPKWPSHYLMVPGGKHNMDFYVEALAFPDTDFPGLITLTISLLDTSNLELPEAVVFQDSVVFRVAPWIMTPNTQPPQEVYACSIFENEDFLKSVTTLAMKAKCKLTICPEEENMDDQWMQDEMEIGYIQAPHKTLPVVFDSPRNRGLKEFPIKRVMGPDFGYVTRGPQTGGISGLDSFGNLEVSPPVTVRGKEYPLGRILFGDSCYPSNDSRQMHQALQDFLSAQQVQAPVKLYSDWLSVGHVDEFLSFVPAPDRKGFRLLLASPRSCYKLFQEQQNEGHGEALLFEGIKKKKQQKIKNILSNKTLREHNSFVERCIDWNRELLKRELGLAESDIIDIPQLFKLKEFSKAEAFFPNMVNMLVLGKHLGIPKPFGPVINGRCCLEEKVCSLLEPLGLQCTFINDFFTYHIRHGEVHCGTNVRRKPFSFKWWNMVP
SIAE inh: human SIAE inhibition, primary screen; SIAE FP-Rh probe binding, fluorescence polarization; Q9HAT2; inhibition, % at 9.66 µM; actives 0.69% (n = 370,000);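 active = inhibition above a cutoff: mean of compounds within the control limits plus 3 SD of those, cut at about 17% in these data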;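 also: 0% = plate median of compound wells and 100% = probe without SIAE protein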
PAD4 FP conf: confirmation of human PAD4 inhibitors | shares compounds with PAD4 inh | recombinant PAD4, RCA probe fluorescence polarization | inhibition, % at 6.36 µM | actives 28% (n = 1,200) | AID 488796;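 active = mean inhibition across replicates above the hit cutoff set by the earlier primary screen, cut at about 15% in these data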;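 also: inhibitors block active-site labeling by the probe so polarization falls; 0% = PAD4 with probe and DMSO and 100% = probe without PAD4 enzyme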
HTRA1 conf: confirmation of human HTRA1 inhibitors | shares compounds with HTRA1 inh | actives 66% (n = 1,600) | recombinant HTRA1, FP-rhodamine activity-based probe, fluorescence polarization | inhibition, % at 5.96 µM;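 active = mean inhibition over three repeats above a set limit taken from the earlier primary screen, cut at about 37% in these data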;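 also: 0% = HTRA1 with DMSO and 100% = wells lacking HTRA1; inhibitors block probe binding so polarization drops and inhibition rises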
mABHD4 conf: ABHD4 (mouse) inhibition, FP confirmation; actives 55% (n = 1,800); AID 720658; purified mABHD4, FP-Rh probe fluorescence polarization; shares compounds with ABHD4 inh; inhibition, % at 8.92 µM;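 active = mean inhibition across replicates above the hit cutoff set in the primary screen, cut at about 30% in these data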;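 also: 0% = wild-type ABHD4 with DMSO and 100% = catalytically dead S159A mutant with DMSO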
TDP2 confirm: human TDP2 inhibition, confirmation. actives 22% (n = 1,100). inhibition, % at 12.8 µM. recombinant human TDP2, absorbance read-out. shares compounds with TDP2 absorb. AID 743263; in the data active = inhibition above about 25%;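 also: 0% = vehicle with enzyme and 100% = no enzyme buffer only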
* hit, by the source's call; · = no result shown.

SMILES | ABHD4 inh | HTRA1 inh | TDP2 absorb | TCR CD3 inh | PAD4 inh | SIAE inh | PAD4 FP conf | TDP2 confirm | others
O=C1CCCC2=C1C1(O)C(=O)c3ccccc3C1(O)O2 (centres undefined) | 1.4 | 7.9 | 52.6* | 3.2 | 45.2* | 7.3 | 32.8* | 58.7*
Cc1nnc(N/N=C\c2ccc(-c3ccccc3[N+](=O)[O-])o2)n1N | 4.2 | 2.3 | 77.6* | 1.9 | 34.8* | 7.7 | -5.4 | 20.4
Oc1cc(NCCN2CCOCC2)cc2cccnc12 | 16.5 | 7.7 | 31.5* | 11.1 | 31.2* | 6.3 | 11.7 | 12.9
O=C1C=C(Nc2ccccc2C(=O)O)c2ccccc2C1=O | 44.0* | 25.5 | 45.7* | 1.9 | 18.3* | 7.3 | 61.1* | 50.5* | mABHD4 conf=53.0*
CCc1ccccc1NC(=O)CC(=O)Nc1ccccc1CC | 3.3 | 5.5 | -4.7 | -1.3 | -0.1 | -9.1 | · | ·
Cc1ccc(OCC(=O)c2cc(C)c(C)cc2C)c([N+](=O)[O-])n1 | 0.1 | 0.7 | -6.6 | -4.6 | -2.6 | -1.0 | · | ·
Nc1[nH]n2c(=O)c3c(nc2c1N=Nc1ccccc1)CCCC3 | 21.1 | 12.7 | 0.2 | 7.2 | -6.3 | -1.8 | · | ·
FC(F)(F)c1ccc(C2Nc3cccc4cccc(c34)N2)cc1 | 3.7 | 6.1 | 2.8 | -0.8 | · | 4.1 | · | ·
CN1c2cccc3cccc(c23)N(C)C1(C)C | 27.4 | 4.6 | 13.0 | -4.5 | -10.9 | 3.6 | · | ·
CCC(CO)Oc1cc(NCc2ccccc2)c2ncn(C(C)C)c2c1 (centres undefined) | 7.0 | 20.8 | 2.6 | -0.3 | -9.8 | 0.3 | · | ·
Cc1nnc(N/N=C/c2ccc(-c3ccccc3F)o2)n1N | 6.4 | -0.9 | 58.6* | -7.0 | 25.1* | 1.5 | 2.0 | 3.1
CCOC(=O)c1c(C)[nH]c(C)c1S(=O)(=O)N(C)Cc1ccco1 | -3.9 | 4.8 | -24.4 | -0.1 | -1.5 | -5.6 | · | ·
Cc1ccc(S(=O)(=O)/N=C2\C=C(Nc3cccc(C(=O)O)c3)C(=O)c3ccccc32)c(C)c1 | 47.3* | 57.9* | 61.9* | -0.2 | 66.2* | 15.5 | 50.5* | 70.5* | HTRA1 conf=62.7*;mABHD4 conf=101.0*
Cc1ccc(S(=O)(=O)/N=C2\C=C(Nc3cccc(C(=O)O)c3)C(=O)c3ccccc32)cc1 | 32.9* | 52.3* | 84.8* | -0.2 | 62.9* | 3.9 | 46.1* | 77.0* | HTRA1 conf=29.9;mABHD4 conf=61.9*
CCCCNS(=O)(=O)/C=C/c1cc(C)ccc1CNC(=O)OC(C)(C)C | -10.3 | · | -2.4 | · | · | 7.7 | · | ·
Cc1ccc(NC2=C(NCCO)C(=O)c3ccccc3C2=O)cc1 | 3.5 | 8.2 | 43.5* | 3.5 | 39.6* | 5.5 | -4.4 | 39.5*
O=c1cc(-c2cccc([N+](=O)[O-])c2)[nH][nH]1 | 19.9 | 4.8 | 71.2* | -3.8 | 52.0* | 4.6 | -1.6 | 14.9
CCCC1CCC2(CCC(=O)N2CCSc2ccccc2)CC1 (centres undefined) | 1.2 | · | -8.7 | · | · | -0.5 | · | ·
Cc1cc(=O)n(C2CCS(=O)(=O)C2)[nH]1 (centres undefined) | -2.5 | · | 70.4* | -4.8 | 80.2* | 5.9 | 3.2 | 26.2*
COc1ccc2c(c1)CO[C@H]([C@H](O)COC(C)=O)[C@H]2/C=C/c1ccccc1 | -1.5 | · | 4.6 | · | · | 12.8 | · | ·
CCc1nnc(N/N=C/c2ccc(-c3ccc([N+](=O)[O-])cc3)o2)n1N | 4.0 | 6.5 | 67.8* | -6.2 | 25.3* | 5.6 | -3.8 | -4.7
